In ChEMBL document CHEMBL1132179, “Design, synthesis, and biological evaluation of novel non-piperazine analogues of 1-[2-(diphenylmethoxy)ethyl]- and 1-[2-[bis(4-fluorophenyl)methoxy]ethyl]-4-(3-phenylpropyl)piperazines as dopamine transporter inhibitors” (J Med Chem, 1999):
pIC50, pKi: −log10 of the molar value.

Key:
[1] = biological target: T1, Sodium-dependent serotonin transporter (Homo sapiens, UniProt P31645); assay: Inhibition of [125I]RTI-55 binding to serotonin transporter (SERT) expressed in HEK cells; format: cell-based, HEK293
Summary of the method: (§1)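 Membranes from transfected HEK 293 cells (lysed in 2 mM HEPES/1 mM EDTA, pelleted at 30000g, resuspended in 0.32 M sucrose), ~15 μg protein per tube. GF/C filtration, counting. Duplicate competition curves; IC50 converted to Ki by Cheng–Prusoff.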
Target sequence in this assay (P31645 whole entry): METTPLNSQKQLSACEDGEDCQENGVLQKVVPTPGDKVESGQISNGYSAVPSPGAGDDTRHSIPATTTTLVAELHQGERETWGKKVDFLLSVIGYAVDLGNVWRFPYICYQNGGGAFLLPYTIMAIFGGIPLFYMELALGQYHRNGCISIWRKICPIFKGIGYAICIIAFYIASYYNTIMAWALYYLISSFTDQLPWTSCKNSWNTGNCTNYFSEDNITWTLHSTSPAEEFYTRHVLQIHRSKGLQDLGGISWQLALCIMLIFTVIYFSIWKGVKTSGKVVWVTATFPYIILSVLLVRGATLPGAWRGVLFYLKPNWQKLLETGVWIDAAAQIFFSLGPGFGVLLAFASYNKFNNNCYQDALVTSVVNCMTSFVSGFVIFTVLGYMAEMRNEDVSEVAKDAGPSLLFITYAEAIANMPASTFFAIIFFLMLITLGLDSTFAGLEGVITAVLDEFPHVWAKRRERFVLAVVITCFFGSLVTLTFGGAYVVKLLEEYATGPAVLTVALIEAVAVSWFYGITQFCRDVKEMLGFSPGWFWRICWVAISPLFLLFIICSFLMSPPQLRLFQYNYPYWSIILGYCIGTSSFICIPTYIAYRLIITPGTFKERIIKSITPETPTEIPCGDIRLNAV

[2] = biological target: T2, Sodium-dependent noradrenaline transporter (Homo sapiens, UniProt P23975); assay: Inhibition of [125I]RTI-55 binding to norepinephrine transporter (NET) expressed in HEK cells; format: cell-based, HEK293
[3] = biological target: T3, Sodium-dependent dopamine transporter (Homo sapiens, UniProt Q01959); assay: Inhibition of [125I]RTI-55 binding at Dopamine transporter (DAT) expressed in HEK cells; format: cell-based, HEK293; summary of the method: as §1
[4] = biological target: T1, Sodium-dependent serotonin transporter; assay: Ratio between [3H]5-HT reuptake and SERT binding; format: functional
Target sequence in this assay (P31645 whole entry, looked up): as the sequence (P31645 whole entry) above

[5] = biological target: Monoamine transporters; Norepinephrine & dopamine (Homo sapiens) (UniProt Q01959+P23975); assay: selectivity ratio between noradrenaline and dopamine transporter binding; format: protein assay
[6] = biological target: T3, Sodium-dependent dopamine transporter; assay: Inhibition of [3H]DA uptake in HEK cells expressing dopamine transporter; format: functional, cell-based, HEK293
Summary of the method: (§2)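 Confluent transfected HEK 293 cells washed in PBS, scraped and suspended. Suspension preincubated with drug 10 min at 25 °C in Krebs HEPES, then [3H]DA or [3H]5-HT (20 nM final) added for another 10 min. Ended by filtration onto GF/C filters presoaked in 0.05% poly(ethylenimine), counting. Six drug concentrations, triplicate; IC50 reported.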

[7] = biological target: T2, Sodium-dependent noradrenaline transporter; assay: Inhibition of [3H]- NE uptake in HEK cells expressing norepinephrine transporter; format: functional, cell-based, HEK293
[8] = biological target: T1, Sodium-dependent serotonin transporter; assay: Inhibition of [3H]- 5-HT uptake in HEK cells expressing serotonin transporter; format: functional, cell-based, HEK293; summary of the method: as §2
Target sequence in this assay (P31645 whole entry): as above

[9] = biological target: T3, Sodium-dependent dopamine transporter; assay: Ratio between [3H]DA reuptake and DAT binding; format: functional
[10] = biological target: Monoamine transporters; serotonin & dopamine (Homo sapiens) (UniProt P31645+Q01959); assay: Selectivity ratio between serotonin and dopamine transporters; format: protein assay
[11] = biological target: T2, Sodium-dependent noradrenaline transporter; assay: Compound was tested for its affinity by the inhibition of [125I]RTI-55 binding at norepinephrine transporter (NET) transfected in HEK cells; format: cell-based, HEK293
Summary of the method: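 Membranes from HEK 293 cells transfected with NET (lysed in 2 mM HEPES/1 mM EDTA, pelleted at 30000g, resuspended in 0.32 M sucrose), ~15 μg protein, preincubated with drug 10 min. Then [125I]RTI-55 (40–80 pM final) added in Krebs HEPES, 90 min at room temperature in dark. Filtration, counting. Competition in duplicate; IC50 converted to Ki by Cheng–Prusoff. Final DMSO 0.01%.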

T2 sequence (P23975 whole entry): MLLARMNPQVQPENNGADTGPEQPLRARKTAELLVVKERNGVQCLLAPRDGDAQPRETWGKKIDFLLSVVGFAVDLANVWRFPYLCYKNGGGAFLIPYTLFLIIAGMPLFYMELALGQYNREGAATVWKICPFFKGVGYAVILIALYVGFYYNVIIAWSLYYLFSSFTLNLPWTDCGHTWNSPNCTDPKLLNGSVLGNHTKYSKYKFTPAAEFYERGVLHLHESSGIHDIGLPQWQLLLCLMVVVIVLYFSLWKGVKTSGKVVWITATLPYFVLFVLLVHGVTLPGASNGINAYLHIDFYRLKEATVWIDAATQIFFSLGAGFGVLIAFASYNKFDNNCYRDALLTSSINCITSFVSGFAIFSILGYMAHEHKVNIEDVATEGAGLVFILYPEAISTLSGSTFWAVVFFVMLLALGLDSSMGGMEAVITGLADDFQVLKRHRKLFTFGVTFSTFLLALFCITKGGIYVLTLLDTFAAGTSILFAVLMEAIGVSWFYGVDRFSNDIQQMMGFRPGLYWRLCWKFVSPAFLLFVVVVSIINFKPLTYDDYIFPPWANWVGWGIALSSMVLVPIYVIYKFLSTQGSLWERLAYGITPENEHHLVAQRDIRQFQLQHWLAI
Chain of Monoamine transporters; Norepinephrine & dopamine (Homo sapiens) (P23975 whole entry, looked up): as the sequence (P23975 whole entry) above
Chain of Monoamine transporters; Norepinephrine & dopamine (Homo sapiens) (Q01959 whole entry, looked up): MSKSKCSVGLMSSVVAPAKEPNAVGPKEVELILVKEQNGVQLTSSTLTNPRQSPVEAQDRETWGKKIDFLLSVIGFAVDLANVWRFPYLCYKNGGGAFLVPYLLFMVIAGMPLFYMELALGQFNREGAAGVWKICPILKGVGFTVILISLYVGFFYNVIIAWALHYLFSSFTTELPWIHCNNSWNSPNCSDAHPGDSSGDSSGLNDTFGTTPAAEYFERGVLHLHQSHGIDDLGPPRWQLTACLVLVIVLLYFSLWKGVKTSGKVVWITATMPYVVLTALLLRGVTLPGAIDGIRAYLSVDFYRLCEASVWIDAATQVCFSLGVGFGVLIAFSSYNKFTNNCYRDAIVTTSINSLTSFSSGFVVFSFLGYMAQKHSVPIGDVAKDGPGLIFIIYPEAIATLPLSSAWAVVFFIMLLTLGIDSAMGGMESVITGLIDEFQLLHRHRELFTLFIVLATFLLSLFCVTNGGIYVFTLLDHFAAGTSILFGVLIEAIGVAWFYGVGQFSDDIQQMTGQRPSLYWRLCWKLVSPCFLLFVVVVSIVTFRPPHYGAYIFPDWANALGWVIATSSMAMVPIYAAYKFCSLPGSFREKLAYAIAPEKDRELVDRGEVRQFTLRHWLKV
Chain of Monoamine transporters; serotonin & dopamine (Homo sapiens) (P31645 whole entry, looked up): as the sequence (P31645 whole entry) above
Chain of Monoamine transporters; serotonin & dopamine (Homo sapiens) (Q01959 whole entry, looked up): as the sequence (Q01959 whole entry, looked up) above
T3 sequence (Q01959 whole entry): as the sequence (Q01959 whole entry, looked up) above

| SMILES | pKi [1] | pKi [2] | pKi [3] | Ratio [4] | Selectivity ratio [5] | pIC50 [6] | pIC50 [7] | pIC50 [8] | Ratio [9] | Selectivity ratio [10] | pKi [11] |
| --- | --- | --- | --- | --- | --- | --- | --- | --- | --- | --- | --- |
| O=C(CCc1ccccc1)NCCNCCOC(c1ccc(F)cc1)c1ccc(F)cc1 | 6.28 | 6.26 | 7.29 | 2.2 | 10.7 | 7.05 | 6.69 | 5.94 | 1.8 | 10.3 | – |
| O=C1CN(CCOC(c2ccccc2)c2ccccc2)CCN1CCCc1ccccc1 | 5.23 | – | 5.09 | > 1.7 | 1 | < 8.00 | < 8.00 | < 8.00 | > 1.2 | 0.7 | 5.23 |
| CN(CCCc1ccccc1)CCCN(C)CCOC(c1ccccc1)c1ccccc1 | 6.36 | 7.52 | 6.91 | 3.9 | 0.2 | 6.63 | 6.84 | 5.77 | 1.9 | 3.6 | – |
| O=C1CN(CCc2ccccc2)CCN1CCOC(c1ccc(F)cc1)c1ccc(F)cc1 | 6.94 | 5.15 | 5.84 | > 34.5 | 4.9 | < 5.00 | < 5.00 | 5.40 | > 1.7 | 0.1 | – |
| Fc1ccc(C(OCCNCCCNCCc2ccccc2)c2ccc(F)cc2)cc1 | 6.90 | 7.09 | 7.55 | 2 | 2.9 | 7.17 | 6.94 | 6.60 | 2.4 | 4.5 | – |
| CN(CCOC(c1ccc(F)cc1)c1ccc(F)cc1)CCN(C)CCOC(c1ccc(F)cc1)c1ccc(F)cc1 | 6.11 | 6.58 | 7.59 | > 13 | 10.2 | 6.08 | 5.59 | < 5.00 | 32.4 | 30.1 | – |
| O=C(Cc1ccccc1)NCCCNCCOC(c1ccc(F)cc1)c1ccc(F)cc1 | 5.94 | 6.32 | 7.21 | 1.1 | 7.8 | 7.14 | 6.72 | 5.91 | 1.2 | 18.8 | – |

Second part, led by results:

| pKi [1] | pKi [2] | pKi [3] | Ratio [4] | Selectivity ratio [5] | pIC50 [6] | pIC50 [7] | pIC50 [8] | Ratio [9] | Selectivity ratio [10] | SMILES | pKi [11] |
| --- | --- | --- | --- | --- | --- | --- | --- | --- | --- | --- | --- |
| 6.45 | 6.07 | 7.27 | 5.7 | 15.6 | 7.33 | 6.52 | 5.70 | 0.9 | 6.5 | O=C(Cc1ccc(F)cc1)NCCNCCOC(c1ccc(F)cc1)c1ccc(F)cc1 | – |
| 5.82 | 6.71 | 6.49 | 1.1 | 0.6 | 6.46 | 6.68 | 5.77 | 1.1 | 4.7 | CN(CCCN(C)CCc1ccccc1)CCOC(c1ccccc1)c1ccccc1 | – |
| 6.25 | 6.22 | 7.27 | 2.3 | 11.2 | 7.10 | 6.40 | 5.89 | 1.5 | 10.3 | O=C(Cc1ccccc1)NCCNCCOC(c1ccc(F)cc1)c1ccc(F)cc1 | – |
| 6.23 | 5.75 | 6.29 | 7.6 | 3.5 | 5.86 | < 5.00 | 5.35 | 2.7 | 1.2 | O=C(/C=C/c1ccc(Br)cc1)NCCNCCOC(c1ccc(F)cc1)c1ccc(F)cc1 | – |
| 6.26 | 6.43 | 7.52 | 1.9 | 12.3 | 6.92 | 6.55 | 5.98 | 4 | 18.3 | CN(CCOC(c1ccccc1)c1ccccc1)CCN(C)CCc1ccc(F)cc1 | – |
